Measurements: ChEMBL document CHEMBL1799968, “Dimethyl-diphenyl-propanamide derivatives as nonsteroidal dissociated glucocorticoid receptor agonists” (J Med Chem, 2010)

Columns and labels:
Glucocorticoid receptor = target: T1, Glucocorticoid receptor (Homo sapiens, UniProt P04150); assay: Displacement of GS-red from GRapha by fluorescence polarization assay
T1 sequence (P04150 whole entry): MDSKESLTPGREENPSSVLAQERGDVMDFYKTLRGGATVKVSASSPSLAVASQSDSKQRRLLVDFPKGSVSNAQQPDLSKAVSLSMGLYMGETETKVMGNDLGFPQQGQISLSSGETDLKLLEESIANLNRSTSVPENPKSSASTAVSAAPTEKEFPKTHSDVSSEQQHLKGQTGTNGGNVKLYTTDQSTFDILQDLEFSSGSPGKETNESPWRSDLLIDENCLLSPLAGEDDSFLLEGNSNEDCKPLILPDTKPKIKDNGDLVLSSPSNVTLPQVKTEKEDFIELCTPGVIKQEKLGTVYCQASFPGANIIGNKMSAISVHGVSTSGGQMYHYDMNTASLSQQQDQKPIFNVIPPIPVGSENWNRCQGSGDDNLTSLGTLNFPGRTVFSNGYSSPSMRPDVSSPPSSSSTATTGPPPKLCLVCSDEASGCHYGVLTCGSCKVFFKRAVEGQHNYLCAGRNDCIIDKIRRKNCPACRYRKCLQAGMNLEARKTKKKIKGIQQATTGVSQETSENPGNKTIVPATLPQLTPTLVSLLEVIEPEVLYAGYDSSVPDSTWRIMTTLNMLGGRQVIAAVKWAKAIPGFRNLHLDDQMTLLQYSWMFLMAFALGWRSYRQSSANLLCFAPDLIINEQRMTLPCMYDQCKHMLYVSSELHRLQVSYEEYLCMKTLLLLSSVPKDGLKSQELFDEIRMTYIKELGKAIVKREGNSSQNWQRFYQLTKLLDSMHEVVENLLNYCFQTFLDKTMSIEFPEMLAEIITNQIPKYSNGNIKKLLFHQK

[1] = target: T2, Mineralocorticoid receptor (Homo sapiens, UniProt P08235); assay: Agonist activity at mineralocorticoid receptor in human A549 cells; assay type: functional, cell-based
T2 sequence (P08235 whole entry): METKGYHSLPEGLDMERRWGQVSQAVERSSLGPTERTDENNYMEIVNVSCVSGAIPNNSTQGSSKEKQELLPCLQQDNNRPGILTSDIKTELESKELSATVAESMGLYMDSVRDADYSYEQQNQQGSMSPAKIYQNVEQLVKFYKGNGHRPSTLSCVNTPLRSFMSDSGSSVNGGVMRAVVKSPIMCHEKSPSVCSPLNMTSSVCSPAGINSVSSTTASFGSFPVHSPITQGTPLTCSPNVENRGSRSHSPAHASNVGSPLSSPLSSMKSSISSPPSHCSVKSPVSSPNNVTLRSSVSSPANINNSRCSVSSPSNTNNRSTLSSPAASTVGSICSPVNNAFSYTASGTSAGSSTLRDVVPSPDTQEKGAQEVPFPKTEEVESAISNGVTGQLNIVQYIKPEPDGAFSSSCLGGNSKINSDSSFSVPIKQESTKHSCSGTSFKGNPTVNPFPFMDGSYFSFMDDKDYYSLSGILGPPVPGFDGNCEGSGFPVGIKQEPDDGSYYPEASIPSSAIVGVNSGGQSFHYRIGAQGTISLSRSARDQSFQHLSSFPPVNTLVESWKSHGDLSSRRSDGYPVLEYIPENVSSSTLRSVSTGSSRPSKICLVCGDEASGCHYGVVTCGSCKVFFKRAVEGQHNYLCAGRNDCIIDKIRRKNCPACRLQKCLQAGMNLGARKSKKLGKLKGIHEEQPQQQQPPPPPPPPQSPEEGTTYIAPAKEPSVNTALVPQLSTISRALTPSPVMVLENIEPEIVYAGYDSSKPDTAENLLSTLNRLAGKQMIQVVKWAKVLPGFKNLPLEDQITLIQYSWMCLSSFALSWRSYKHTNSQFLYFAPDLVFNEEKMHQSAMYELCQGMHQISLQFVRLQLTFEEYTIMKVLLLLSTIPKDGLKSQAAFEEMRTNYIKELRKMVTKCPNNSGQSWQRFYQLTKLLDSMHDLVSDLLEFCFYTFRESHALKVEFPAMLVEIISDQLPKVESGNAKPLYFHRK

Estrogen receptor = target: T3, Estrogen receptor (Homo sapiens, UniProt P03372); assay: Binding affinity to ERalpha by fluorescence polarization assay
T3 sequence (P03372 whole entry): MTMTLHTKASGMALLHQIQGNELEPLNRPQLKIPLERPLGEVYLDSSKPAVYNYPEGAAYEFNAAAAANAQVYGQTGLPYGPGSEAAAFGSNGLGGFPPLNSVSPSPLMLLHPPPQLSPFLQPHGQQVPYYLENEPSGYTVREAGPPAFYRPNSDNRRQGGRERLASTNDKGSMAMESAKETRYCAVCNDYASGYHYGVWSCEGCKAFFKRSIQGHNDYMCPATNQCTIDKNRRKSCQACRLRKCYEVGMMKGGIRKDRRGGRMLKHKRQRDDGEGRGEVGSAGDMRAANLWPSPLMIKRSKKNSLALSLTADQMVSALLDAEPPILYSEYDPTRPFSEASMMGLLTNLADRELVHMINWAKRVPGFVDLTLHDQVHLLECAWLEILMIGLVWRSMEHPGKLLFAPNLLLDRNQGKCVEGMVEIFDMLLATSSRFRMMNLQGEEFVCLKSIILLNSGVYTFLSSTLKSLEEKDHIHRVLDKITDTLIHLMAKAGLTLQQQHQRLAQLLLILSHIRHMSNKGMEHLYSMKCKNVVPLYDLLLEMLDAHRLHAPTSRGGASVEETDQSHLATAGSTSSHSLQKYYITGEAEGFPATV
Method in brief: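 Fluorescence polarization competition of test compound against a fluorescently labelled ligand for binding to full-length receptor or its ligand-binding domain.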

[2] = target: T4, Glucocorticoid receptor (Homo sapiens) (UniProt P04150); assay: Transactivation activity of glucocorticoid receptor ligand binding domain expressed in human NP-1 Hela cells co-expressing GAL4 DNA binding domain by luciferase reporter gene assay relative to Dexamethasone; assay type: cell-based
T4 sequence (whole entry): T1 sequence (P04150 whole entry)
Method in brief: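 HeLa NP-1 cells stably carrying a GAL4 DBD–human GR LBD chimera with a GAL4 luciferase reporter. Agonist activity was read as increased luciferase activity.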

[3] = Selectivity ratio of Ki of GRapha to Ki of estrogen receptor alpha

Row | Structure (SMILES) | Ki (Glucocorticoid receptor) [µM] | EC50 [1] [µM] | Ki (Estrogen receptor) [µM] | Efficacy [2] [%] | Ratio Ki [3]
1 | CC(C)(C(=O)Nc1nccs1)[C@@H](c1ccccc1)c1ccc(O)cc1 | 0.0012 | > 5 | > 100 | 21 | > 6800
2 | CC(C)(C(=O)Nc1nncs1)[C@H]1c2ccccc2Oc2cc(O)ccc21 | 0.0008 | > 5 | 5.5 | 46 | > 6800
3 | CC(C)(C(=O)Nc1nccs1)[C@@H](c1ccccc1)c1ccc(O)c(F)c1 | 0.0007 | > 5 | > 50 | 61 | > 6800

The next compounds have a lower Ki (Glucocorticoid receptor) than those just listed; values first:

Row | Ki (Glucocorticoid receptor) [µM] | EC50 [1] [µM] | Ki (Estrogen receptor) [µM] | Efficacy [2] [%] | Ratio Ki [3] | Structure (SMILES)
4 | 0.0003 | > 5 | 2.3 | 30 | > 6800 | CC(C)(C(=O)Nc1nccs1)[C@H]1c2ccccc2Oc2cc(O)ccc21
5 | 0.0004 | > 5 | > 50 | 48 | > 6800 | CC(C)(C(=O)Nc1nccs1)[C@@H](c1ccccc1)c1ccc(O)c(Br)c1
